Series [1] is filed under the species Rattus norvegicus. The series is described as follows: Protective index, ratio of TD50 for Sprague-Dawley albino rat to anticonvulsant ED50 for Sprague-Dawley albino rat. It counts as functional. Summed up: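 Rat, oral: behavioral-toxicity TD50 divided by MES ED50, both in mg/kg.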
Series [2] is filed under the species Mus musculus. The series is described as follows: Protective index, ratio of TD50 for albino mouse to anticonvulsant ED50 for albino mouse. It counts as functional.
A short description of series [3]: Behavioral toxicity in po dosed Sprague-Dawley albino rat after 1 hr. It counts as organism-based. The note with it: Sprague-Dawley, in vivo. The method, boiled down:
(§1)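 Oral dosing in male albino Sprague-Dawley rats with behavioral toxicity observation at set times after dosing, doses up to 500 mg/kg.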

Series [4] relates to Mus musculus. Briefly: Anticonvulsant activity in ip dosed albino mouse assessed as inhibition of maximal electroshock-induced seizures after […]. It is filed as functional. (In the maximal electroshock model the usual endpoint is tonic extension of the hind limbs.)
The nature of series [5]: (§2) Toxicity in ip dosed albino mouse after 0.5 hrs by rotarod test. It is filed as organism-based. The note with it: albino, in vivo. For orientation: In the rotarod test animals must keep their balance on a rotating rod.
Series [6] has as its system Mus musculus. The series is described as follows: Anticonvulsant activity in ip dosed albino mouse assessed as inhibition of maximal electroshock-induced seizures after 0.5 hrs. It is filed as functional.
The test system of series [7] is Mus musculus. Briefly: Anticonvulsant activity in ip dosed albino mouse assessed as protection against subcutaneous metrazole-induced seizures. It is filed as functional. The method, boiled down:
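Subcutaneous Metrazol seizure model in male albino Carworth Farms No. 1 mice, ip dosing. Doses up to 300 mg/kg tested at two time points (0.5 and 4 h).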

The test system of series [8] is Mus musculus. The series is described as follows: Anticonvulsant activity in albino mouse assessed as protection against subcutaneous metrazole-induced seizures up to 300 mg/kg, ip after 4 hrs. It counts as functional, organism-based. Set-up: dose 300 mg/kg. The method, boiled down:
(§3)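 Male albino Carworth Farms No. 1 mice dosed ip under NIH Anticonvulsant Screening Program; subcutaneous Metrazol seizure challenge at 0.5 and 4 h after doses up to 300 mg/kg.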

The test system of series [9] is Mus musculus. The series is described as follows: Anticonvulsant activity in albino mouse assessed as protection against subcutaneous metrazole-induced seizures up to 300 mg/kg, ip after 0.5 hrs. Also noted: dose 300 mg/kg. It is filed as functional, organism-based. The method, boiled down:
as §3

Series [10] deals with Mus musculus. The series is described as follows: Anticonvulsant activity in ip dosed albino mouse assessed as inhibition of maximal electroshock-induced seizures after 4 hrs. It is filed as functional. The method, boiled down: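 Male albino Carworth Farms No. 1 mice given compound ip; maximal electroshock applied and protection scored as blockade of hind limb extension; identification screening, then ED50 (mg/kg) from quantitative testing for active compounds.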

Series [11] deals with Mus musculus. The description is as §2. It counts as organism-based. The note with it: in vivo, 0.5 h.
Series [12] can be described thus: Toxicity in ip dosed albino mouse after 4 hrs by rotarod test. It counts as organism-based. The note with it: in vivo. The method, boiled down:
(§4)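 Male albino Carworth Farms No. 1 mice dosed ip; neurological impairment by rotorod test at set times; TD50 (mg/kg) determined for compounds active in MES.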

The nature of series [13]: Toxicity in ip dosed albino mouse by rotarod test. It counts as organism-based. As to conditions: in vivo. Summed up:
as §4

Series [14] concerns Rattus norvegicus. Briefly: (§5) Behavioral toxicity in po dosed Sprague-Dawley albino rat. It is filed as organism-based. The note with it: in vivo.
Series [15] has as its system Rattus norvegicus. Briefly: Anticonvulsant activity in po dosed Sprague-Dawley albino rat assessed as inhibition of maximal electroshock-induced seizures. It counts as functional. Summed up:
(§6)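 Male albino Sprague-Dawley rats dosed orally; maximal electroshock seizures, protection scored as blockade of hind limb extension, tested at set times after dosing; ED50 in mg/kg from quantitative evaluation for active compounds.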

For series [16], the system named is Mus musculus. The series is described as follows: Anticonvulsant activity in ip dosed albino mouse assessed as inhibition of maximal electroshock-induced seizures. It is filed as functional. The method, boiled down:
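Male albino Carworth Farms No. 1 mice dosed intraperitoneally; screened via the NIH Anticonvulsant Screening Program. Protection scored as blocking of hind limb extension after maximal electroshock. Median effective dose (ED50, mg/kg) obtained in quantitative evaluations of active compounds. Rotorod test gave TD50 for neurological impairment, and PI = TD50/ED50.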

In series [17] the test system is Rattus norvegicus. Briefly: Anticonvulsant activity in po dosed Sprague-Dawley albino rat assessed as inhibition of maximal electroshock-induced seizures after 0.25 to 2 hrs. It is filed as functional. Summed up:
as §6

The subject of series [18] is Mus musculus. The series is described as follows: Anticonvulsant activity in ip dosed albino mouse assessed as protection against 6 Hz electric shock-induced seizures after 0.5 hrs. It is filed as functional. Summed up: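 Psychomotor 6 Hz (32 mA) seizure model in male albino Carworth Farms No. 1 mice given compound ip; ED50 in mg/kg.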
Series [19] can be described thus: Behavioral toxicity in po dosed Sprague-Dawley albino rat after 0.25 to 4 hrs. The note with it: in vivo. It counts as organism-based. The method, boiled down:
as §1

In series [20] the test system is Mus musculus. The series is described as follows: Antiinflammatory activity in albino mouse assessed as reduction in formalin-induced late inflammation at 16 mg/kg, ip. It is filed as functional, organism-based. Set-up: dose 16 mg/kg.
A short description of series [21]: as §5. It counts as organism-based. As to conditions: Sprague-Dawley, in vivo.

The source made the active and inactive calls. The calls are words filed in the database; no cut-off is given here.

Broadly, the TD50 is the dose at which the toxic effect under study appears in half of the subjects. Read a low TD50 as greater toxicity. By ED50 is commonly meant the dose that gives a 50% effect, or the effect in half of the subjects. With `COC[C@@H](NC(C)=O)C(=O)NCc1ccc(OCc2ccccc2)cc1`, the “Ratio TD50/ED50” value is over 45 in the series listed under Rattus norvegicus [1] and 3.8 in the series filed under Mus musculus [2]. The TD50 at 1 h in series [3] is over 250 mg/kg. Moreover, the 50% effective dose (ED50) in the series on Mus musculus [4] was 5.8 mg/kg.
In the case of `COCC(NCc1ccc(OCc2cccc(F)c2)cc1)C(N)=O` (racemic), the TD50 at 0.5 h in [5] stood at 100 mg/kg. Moreover, the ED50 in the series with Mus musculus [6] was 30 mg/kg; with Mus musculus [7], over 300 mg/kg.
As to `COC[C@H](NC(C)=O)C(=O)NCc1ccc(OCc2cccc(F)c2)cc1`, the outcome with Mus musculus [8] and in the series with Mus musculus [9] was inactive.
`COC[C@@H](NC(C)=O)C(=O)NCc1ccc(OCCc2cccc(F)c2)cc1` came in with a TD50 at 0.5 h in series [5] of 30 mg/kg. The median effective dose (ED50) with Mus musculus [6] and in the series with Mus musculus [10] was 30 mg/kg each time.
For the compound `COC[C@@H](NC(C)=O)C(=O)NCc1ccc(OCc2ccccc2F)cc1`, the ED50 in the series on Mus musculus [4] was determined as 6.7 mg/kg.
In the series with Mus musculus [11], `CC(=O)N[C@@H](C(=O)NCc1ccc(OCc2cccc(F)c2)cc1)C(C)(C)C` yielded a TD50 of over 300 mg/kg. In series [12], this compound registered a TD50 at 4 h of 300 mg/kg. The outcome with Mus musculus [8] and with Mus musculus [9] was inactive. Also, the median effective dose (ED50) in the series with Mus musculus [10] is over 300 mg/kg.
In turn, `COC[C@@H](NC(C)=O)C(=O)NCc1ccc(COCc2cccc(F)c2)cc1` registered a TD50 at 0.5 h in series [5] of 30 mg/kg. Moreover, the median effective dose (ED50) in the series on Mus musculus [6] was determined as 30 mg/kg.
For the compound `CC(=O)NC(C(=O)NCc1ccccc1)c1ccco1` (racemic), the TD50 in series [13] was 40 mg/kg.
With `CC(=O)N[C@@H](C(=O)NCc1ccc(OCc2cccc(F)c2)cc1)C(C)C`, the TD50 in the series on Rattus norvegicus [14] was over 30 mg/kg. For the same compound, the results for the ED50 with Rattus norvegicus [15] and with Mus musculus [10] were over 30 mg/kg and over 300 mg/kg, respectively. This compound yielded a TD50 at 4 h in [12] of over 300 mg/kg. Besides, the outcome with Mus musculus [8] and with Mus musculus [9] was inactive.
With `C[C@H](NCc1ccc(OCc2cccc(F)c2)cc1)C(N)=O` [SAFINAMIDE], the 50% effective dose (ED50) in the series on Mus musculus [16] amounted to 8 mg/kg; in the series with Mus musculus [7] it was 27 mg/kg. Also, the “Ratio TD50/ED50” value in the series listed under Mus musculus [2] was 78. The compound also had a TD50 in [13] of 630 mg/kg. The result in the series on Mus musculus [8] and in the series on Mus musculus [9] was inactive.
`COC[C@@H](NC(C)=O)C(=O)NCc1ccc(NCc2cccc(F)c2)cc1` came in with a TD50 at 0.5 h in series [5] of 30 mg/kg. For the same compound, the ED50 in the series with Mus musculus [6] stood at 10 mg/kg.
On to `COC[C@@H](NC(C)=O)C(=O)NCc1ccc(Oc2cccc(F)c2)cc1`, for which the ED50 in the series on Rattus norvegicus [17] was under 10 mg/kg; in the series with Mus musculus [18], 10 mg/kg; in the series on Mus musculus [4], 5.5 mg/kg. In addition, the “Ratio TD50/ED50” value in the series listed under Mus musculus [2] was 4.2. In addition, the TD50 in [19] is over 10 mg/kg.
Consider `C[C@@H](NCc1ccc(OCc2cccc(F)c2)cc1)C(N)=O`, for which the median effective dose (ED50) in the series with Mus musculus [16] (read-out: ED50) came out at 7.2 mg/kg. Also, the “Ratio TD50/ED50” value in the series filed under Mus musculus [2] is 88. In [13], the TD50 came out at 580 mg/kg. Besides, the result in the series on Mus musculus [8] and with Mus musculus [9] was inactive.
Regarding `COC[C@@H](NC(C)=O)C(=O)NCc1ccccc1` [LACOSAMIDE], the result in the series on Mus musculus [20] was Active. Further, the TD50 in series [21] is over 500 mg/kg. Moreover, the result in the series with Mus musculus [8] and in the series on Mus musculus [9] was inactive.

These data come from ChEMBL document CHEMBL1157779, “Merging the structural motifs of functionalized amino acids and alpha-aminoamides: compounds with significant anticonvulsant activities” (J Med Chem, 2010).
